Source: PubChem BioAssay
PfG6PD inh – PfG6PD enzyme inhibitors, primary screen, biochemical, fluorescence intensity, uHTS | 350,000 compounds, 0.78% hits | glucose-6-phosphate dehydrogenase-6-phosphogluconolactonase (Plasmodium falciparum 3D7) | AID 504690, 2011 | PfGluPho enzyme, NADPH resazurin-diaphorase fluorescence | inhibition, % at 20 µM;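 active = inhibition reaching at least a set limit at 20 µM in the primary screen, cut at about 59% in these data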;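 note: 0% = DMSO wells with substrate and 100% = DMSO wells lacking glucose-6-phosphate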
ATG4B inh – ATG4B protease inhibitors, primary screen, biochemical, fluorescence, uHTS; 340,000 compounds, 0.51% hits; inhibition, % at 8.33 µM; AID 504462, 2011; ATG4B cleavage of LC3-PLA2, NBD-HPC fluorescence, 1 h; Cysteine protease ATG4B (Homo sapiens), Q9Y4P1; in the data active = inhibition above about 40%
Target sequence (Q9Y4P1 whole entry, looked up): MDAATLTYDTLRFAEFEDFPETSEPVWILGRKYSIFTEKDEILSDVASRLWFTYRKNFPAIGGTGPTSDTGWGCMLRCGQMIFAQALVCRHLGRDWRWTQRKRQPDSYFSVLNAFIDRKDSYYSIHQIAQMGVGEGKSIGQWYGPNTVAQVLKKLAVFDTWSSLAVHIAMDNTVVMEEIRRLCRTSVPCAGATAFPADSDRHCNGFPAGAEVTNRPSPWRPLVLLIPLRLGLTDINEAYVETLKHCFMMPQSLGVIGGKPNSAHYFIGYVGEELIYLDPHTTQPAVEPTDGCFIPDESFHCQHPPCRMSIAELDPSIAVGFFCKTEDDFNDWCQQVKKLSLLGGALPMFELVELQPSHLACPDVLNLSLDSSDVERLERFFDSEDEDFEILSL
PKA-R1A act – activators of PKA-R1A holoenzyme, primary screen, biochemical, fluorescence polarization, Cy5-IP20, bovine R1A, mouse PKAc. activation, % at 11.4 µM. cAMP-dependent protein kinase type I-alpha regulatory subunit (Bos taurus) + …. PKA-R1A dissociation; scaled: DMSO 0%, 113 µM cGMP 100%. 340,000 compounds, 0.083% hits;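 active = percent activation above the mean of all tested compounds plus 3 SD, cut at about 19% in these data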;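 note: higher means more PKAc released from R1A so a rise in polarization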
T cell modulator – modulators of CD8 T cell-vesicle binding, primary screen, mouse 2C CD8+ T cells, flow cytometry; response (vesicle binding), % at 7 µM; 2C CD8+ T cell-vesicle binding; stronger effect = lower value; 330,000 compounds, 0.068% hits;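 active = response, share of CD8 T cells binding vesicles, and their 90th percentile fluorescence all below set limits, cut at about 80% in these data, passing the limit was not always enough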;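 note: values below 100% mean blocked vesicle binding to the CD8+ T cells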
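Read-out – percent CD8+ FL2 mean versus row control · System – murine 2C transgenic CD8+ T lymphocytes · Times – 1.5 h cell–vesicle binding at 37 °C, then 20 min icy labelling · Control set – naked vesicles low, QL9 vesicles with vehicle high · Detection – cytometric PE anti-B7-1 and Alexa647 anti-CD8 signals after 1% paraformaldehyde fixation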
HKDC1 inhibitor – HKDC1 hexokinase inhibitors, primary screen, biochemical, fluorescence, uHTS. Q2TB90. recombinant HKDC1, G6PDH/diaphorase resazurin coupled fluorescence. inhibition, % at 20 µM. 340,000 compounds, 0.16% hits. AID 493160, 2011;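 active = inhibition above about 35% when tested at 20 µM, limit read from the data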;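 note: plate controls were DMSO wells with enzyme for no effect and DMSO wells lacking enzyme for full effect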
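test system = in-house recombinant HK5 (HKDC1) enzyme | amount = HKDC1 at 5 µg/mL | control set = DMSO-enzyme wells negative, buffer-substituted wells positive | compound = one dose of 20 µM, 1% DMSO | schedule = reaction time 90 min, room temperature, protected from light | technique = resorufin fluorescence at 613 nm | reagent = glucose with 1 mM ATP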
PKA-R2B activ – activators of PKA-R2B holoenzyme, primary screen, biochemical, fluorescence polarization, Cy5-IP20, human. PKA-R2B holoenzyme dissociation; R2B truncated from residue 108, S112A mutant; 0% DMSO only, 100% 113 µM cGMP. activation, % at 11.4 µM. 340,000 compounds, 0.079% hits. AID 504700, 2011;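 active = activation above a cutoff set at the mean over all compounds plus 3 SD, cut at about 18% in these data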;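 note: higher means more holoenzyme dissociation and a rise in polarization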
Target sequence (P31323 whole entry, looked up, other chains not shown, the tested form may be a part): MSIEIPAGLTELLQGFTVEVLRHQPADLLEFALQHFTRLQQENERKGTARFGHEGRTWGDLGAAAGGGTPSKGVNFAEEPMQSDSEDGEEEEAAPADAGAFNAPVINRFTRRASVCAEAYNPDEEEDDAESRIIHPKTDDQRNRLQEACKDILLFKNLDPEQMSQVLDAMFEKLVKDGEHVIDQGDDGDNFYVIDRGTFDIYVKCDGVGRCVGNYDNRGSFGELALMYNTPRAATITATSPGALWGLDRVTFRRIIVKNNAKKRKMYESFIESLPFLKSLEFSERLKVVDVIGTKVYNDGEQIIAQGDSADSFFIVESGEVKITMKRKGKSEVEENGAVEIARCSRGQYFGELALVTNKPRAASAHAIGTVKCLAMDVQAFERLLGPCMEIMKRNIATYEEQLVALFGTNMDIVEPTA
PfGluPho conf – PfG6PD inhibitors, hit retest, confirmation, biochemical, fluorescence intensity, single concentration. shares compounds with PfG6PD inh. inhibition, % at 20 µM. recombinant PfGluPho, NADPH-diaphorase-resazurin fluorescence. 2,400 compounds, 34% hits;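 active = inhibition of at least 50% at 20 µM in any single replicate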;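 note: 0% = DMSO with substrate and 100% = DMSO lacking glucose-6-phosphate substrate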
Diaph ctr 10uM – diaphorase inhibitors and chemical oxidizers, confirmation, counter-screen for P. falciparum G6PD inhibitor project, biochemical, fluorescence intensity, 10 µM NADPH | diaphorase-coupled resazurin reduction, NADPH 10 uM | shares compounds with PfG6PD inh | inhibition, % at 20 µM | 820 compounds, 39% hits | AID 504862, 2011;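 active = average inhibition reaching 50% or more with the compound at 20 µM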;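 note: resorufin red fluorescence formed as diaphorase reduces resazurin using NADPH; 0% = DMSO with enzyme and 100% = DMSO without enzyme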
Diaphorase 30uM – diaphorase inhibitors and chemical oxidizers, confirmation, counter-screen for P. falciparum G6PD inhibitor project, biochemical, fluorescence intensity, 30 µM NADPH; shares compounds with PfG6PD inh; Diaphorase/resazurin coupled assay, resorufin fluorescence; inhibition, % at 20 µM; 820 compounds, 29% hits; AID 504863, 2011;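 active = inhibition averaging 50% or more, tested at 20 µM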;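 note: 0% = DMSO with enzyme and 100% = DMSO wells lacking diaphorase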
* hit, by the source's call; i = inactive; . = no result shown. A selection: hits, their analogues and other compounds. The true share with any hit is near 1.6%.

SMILES | PfG6PD inh | ATG4B inh | PKA-R1A act | T cell modulator | HKDC1 inhibitor | PKA-R2B activ | PfGluPho conf | Diaph ctr 10uM | Diaphorase 30uM
CCCCc1ccc(/C=C2\C(=O)c3ccccc3C(O)=C2C(=O)OCC)cc1 | . | . | . | 967.4 | . | . | . | . | .
C[C@@H]1CN([C@@H](C)CO)C(=O)c2cc(Br)cnc2O[C@H]1CN(C)C(=O)C1CC1 | 0.8 | . | -5.2 | . | . | 5.6 | . | . | .
COc1ccc(-c2cn3cc(C)ccc3n2)cc1OC | 61.4* | -12.6 | 9.0 | 268.3 | -1.2 | 15.1 | 42.7 | . | .
C#CCCc1cscc1/C=[N+](\[O-])c1ccc(C(=O)OCC)cc1 | 116.2* | 3.4 | -9.1 | 89.5 | 1.0 | -3.3 | 103.0* | 43.2 | 14.8
Cc1cc(C=C2C(=O)c3ccccc3C2=O)c(C)n1-c1cccc(C(=O)O)c1 | 60.6* | 8.6 | -4.9 | 341.6 | -2.0 | 10.0 | 47.4 | . | .
CCOC(=O)c1c(C)oc2c1c(C=NCc1ccccn1)c(O)c1ccccc12 | 67.8* | 2.5 | -6.7 | . | 21.5 | -3.5 | 40.0 | . | .
CCc1ccccc1NC(=O)C1C(c2ccccc2)C1(Cl)Cl (stereo not drawn) | 7.4 | 9.8 | -15.4 | 436.7 | 3.3 | -13.4 | . | . | .
Cc1ccc(S(=O)(=O)N2CCN(C(=O)COC(=O)CSc3ccccc3)CC2)c(C)c1 | -2.1 | -8.6 | -11.5 | i | 3.4 | -12.5 | . | . | .
N#C/C(=C/c1ccc(N2CCOCC2)o1)c1ccc(Cl)cc1 | 77.8* | -7.8 | 0.1 | 80.1 | -3.6 | 3.1 | 12.2 | . | .
O=S(=O)(Nc1cccc2cccnc12)c1ccccc1 | 96.2* | -1.3 | -10.4 | 784.3 | 14.7 | -9.7 | 52.2* | 61.3* | 40.1
COc1ccc(OCC(=O)Nc2cc(S(=O)(=O)N3CCCC3)ccc2Cl)cc1 | -8.9 | -7.5 | 9.9 | . | 0.2 | 6.5 | . | . | .
CNc1cc(CSc2ccc(Cl)cc2)nc(C)n1 | -5.1 | -2.7 | -8.0 | 320.9 | 10.2 | -0.9 | . | . | .
CC(C)=CCOc1c2ccoc2c(OCC=C(C)C)c2oc(=O)ccc12 | 128.3* | -1.9 | 3.7 | 259.3 | 15.9 | 0.1 | 70.8* | 63.2* | 59.1*
Cc1ccc(OCCn2cc(/C=C3\C(=O)NN(c4ccccc4)C3=O)c3ccccc32)cc1 | 64.6* | -0.1 | -1.0 | 224.9 | 8.1 | -6.7 | 33.1 | . | .
O=C(COc1ccccc1Cl)Nc1cccc(S(=O)(=O)NC2=NCCCCC2)c1 | 3.2 | -3.0 | -3.7 | 296.8 | -3.2 | -12.3 | . | . | .
O=C(NOCc1cscn1)Nc1ccccc1 | -25.4 | 0.4 | -12.7 | . | 2.3 | -8.0 | . | . | .
O=C(CN1CCCc2ccccc21)N/N=C/c1ccccc1 | 20.5 | -0.1 | 0.8 | 109.1 | -4.5 | -12.0 | . | . | .
COc1ccc(C2=CC(=O)N(Nc3ccccc3)C2=O)cc1 | 14.5 | -11.1 | . | 214.9 | 2.2 | . | . | . | .
Oc1c(Br)cc(Br)cc1C=Nc1ccc2c(c1)OCCO2 | 18.0 | 24.3 | -3.9 | 277.8 | 7.2 | -8.1 | . | . | .
COc1ccc(C(=O)Nc2sc(C)c(-c3ccccc3)c2C#N)cc1OC | 66.6* | -16.5 | -4.5 | 221.1 | 1.5 | -5.9 | -10.2 | . | .
COc1ccc(Cc2nc3ccc(C(=O)NCCCSC)cc3o2)cc1OC | -19.0 | -3.8 | -3.9 | 186.3 | -0.2 | -1.6 | . | . | .
NC(=O)CSc1nnc(-c2ccccc2Br)n1-c1cccc(C(F)(F)F)c1 | 69.1* | -4.0 | 2.4 | 360.4 | -5.2 | -8.3 | 59.3* | 59.5* | 54.7*
CC(=O)Nc1ccc2c(c1)Cc1cc(N3C(=O)C=CC3=O)ccc1-2 | 111.1* | 9.1 | 12.3 | . | -5.3 | 1.6 | 100.0* | -14.2 | -15.0
Cc1onc(-c2ccccc2)c1C(=O)Nc1ccccc1NC(=O)c1c(-c2ccccc2)noc1C | 1.0 | -7.2 | 12.5 | 234.4 | -2.0 | -0.2 | . | . | .
Cc1nc(SCC(=O)Nc2ccc3[nH]c(=O)[nH]c3c2)nc(C)c1C | 64.4* | 1.8 | -2.1 | 232.2 | -0.3 | -17.2 | 7.8 | . | .
SMILES | PfG6PD inh | ATG4B inh | PKA-R1A act | T cell modulator | HKDC1 inhibitor | PKA-R2B activ | PfGluPho conf | Diaph ctr 10uM | Diaphorase 30uM
Cc1ccc(C(=O)Nc2nnc(S(=O)(=O)N3CCCCCC3)s2)cc1 | 67.6* | -0.5 | -8.0 | i | -1.2 | -12.2 | 6.3 | . | .
Cc1ccc(C(=O)Nc2nnc(S(=O)(=O)N3CCC(C)CC3)s2)cc1 | 84.2* | 4.6 | -3.1 | 82.8 | 0.1 | -4.3 | 50.0* | 32.6 | 37.7
Cc1c(C(=O)Nc2ccncc2)sc2nc(-c3ccc(F)cc3)cn12 | 84.1* | -15.1 | -2.9 | 295.4 | 7.9 | -0.5 | 9.8 | . | .
Clc1ccc2nc(-c3ccc(Cl)nc3)[nH]c2c1 | 110.4* | 0.1 | -0.6 | 251.6 | 11.4 | -7.5 | 54.8* | 71.4* | 56.9*
COc1ccc(C(=O)N2CCN(c3nc(C4CC4)nc4sc(C)c(C)c34)CC2)cc1 | -1.0 | 29.9 | -2.4 | 340.9 | -1.3 | -7.1 | . | . | .
Nc1nc2ccccc2[nH]1 | -2.1 | -3.9 | -4.8 | 217.9 | -3.1 | 2.0 | . | . | .
O=C(Nc1cc(S(=O)(=O)N2CCOCC2)ccc1N1CCCCC1)c1ccccc1Br | 68.2* | -10.0 | 6.5 | 386.5 | -8.5 | -2.4 | -7.3 | . | .
CC1=CC(C)(C)NC(=S)N1c1cc(C)cc(C)c1 | 62.6* | -0.5 | -4.9 | 183.9 | 4.4 | -2.0 | 23.0 | . | .
Cc1cccc(C(=O)Nc2cc(S(=O)(=O)N3CCOCC3)ccc2N2CCCC2)c1 | 5.8 | -0.3 | 5.9 | . | -3.2 | 7.0 | . | . | .
COc1ccc(CN(C)C(=O)c2cc(S(=O)(=O)Nc3ccccc3F)ccc2C)c(OC)c1 | -25.8 | -1.2 | 15.6 | 413.9 | 0.8 | 2.5 | . | . | .
Cc1ccc(S(=O)(=O)NC2c3cccc4cccc(c34)C2Sc2nncn2C)cc1 (stereo not drawn) | 1.0 | 14.0 | -8.7 | 642.6 | -13.8 | -10.8 | . | . | .
COc1cccc(OCCNc2cc(Cl)ccc2[N+](=O)[O-])c1 | 62.7* | 0.4 | -1.8 | 166.2 | -4.1 | -5.5 | -11.8 | . | .
Cc1ccc(/C=C/C(=O)N2CC(=O)Nc3ccccc32)o1 | 72.5* | -7.8 | -17.6 | 445.8 | 0.0 | -3.9 | 23.3 | . | .
